NRP1-CendR mod: modulators of CendR peptide binding to human neuropilin-1; FAM-RPARPAR peptide binding to NRP-1, fluorescence polarization; inhibition, % at 25 µM; 0.85% of 360,000 active;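 active = inhibition or corrected inhibition above about 18%, plus a signal ratio from 0.5 to 1.5, limit read from the data, passing the limit was not always enough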
M18AAP inhibitor: PfM18AAP enzyme inhibition; recombinant PfM18AAP, H-Glu-NHMec fluorogenic cleavage; inhibition, % at 7.35 µM; 1.2% of 290,000 active;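 active = inhibition above the campaign mean inhibition over all tested compounds plus 3 SD, cut at about 28% in these data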
m5-HT2A agonist: activates the mouse 5-HT2A serotonin receptor; P35363; CHO-K1 mHTR2A beta-arrestin complementation, luminescence; percent of 30 µM serotonin response; activation, % at 7.6 µM; 0.66% of 360,000 active; AID 624169;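 active = activation above a run cutoff, the mean activation of all tested compounds plus 3 SD, cut at about 14% in these data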
Arr AP2 block: human beta-arrestin and AP2 interaction inhibition; FITC-arrestin peptide / GST-AP2 beads, flow cytometry; AP2 beta2 appendage carries R879A mutation; 0.31% of 340,000 active; AID 504490; inhibition, % at 10 µM;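 active = inhibition above a set limit, near 3 SD of compounds lacking own fluorescence, cut at about 54% in these data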
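test system = AP2 appendage R879A on GSH beads | buffer or medium = PBS plus Tween 20 (0.05%) and BSA (0.1%) | incubation = 12 min plus 1 h, RT | detection = bead flow cytometry, FITC channel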
Lipid droplet: hepatic lipid droplet formation modulation; AML12 mouse hepatocytes, oleate lipid droplets, BODIPY imaging; inhibition, % at 6.5 µM; 0.4% of 240,000 active;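 active = lipid droplet intensity inhibited by at least 50%, with more than 500 cells counted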
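Test system: AML12 mouse liver cells; schedule: overnight exposure; technique: high-content imaging of BODIPY-stained droplets and DAPI nuclei; read-out: % inhibition of corrected integrated BODIPY droplet signal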
sPLA2-III inh: Blocks human group III sPLA2 activity | Q9NZ20 | 0.56% of 370,000 active | AID 743126 | inhibition, % at 12.2 µM | QFRET BODIPY PC-A2 liposome hydrolysis, fluorescence;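 active = inhibition above mean plus 3 SD of compounds lying within the high and low control bounds, cut at about 19% in these data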
MOR ag counter: OPRM1 agonism in mouse HTR2A counterscreen. U2OS OPRM1 beta-arrestin PathHunter, luminescence; DMSO 0%, DAMGO 9.3 µM 100%. shares compounds with m5-HT2A agonist. 5.3% of 2,300 active. activation, % at 9.3 µM. AID 624380;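 active = mean activation above the mean of DMSO-only wells plus 3 SD, cut at about 0.5% in these data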
Target sequence (P35372 whole entry, looked up): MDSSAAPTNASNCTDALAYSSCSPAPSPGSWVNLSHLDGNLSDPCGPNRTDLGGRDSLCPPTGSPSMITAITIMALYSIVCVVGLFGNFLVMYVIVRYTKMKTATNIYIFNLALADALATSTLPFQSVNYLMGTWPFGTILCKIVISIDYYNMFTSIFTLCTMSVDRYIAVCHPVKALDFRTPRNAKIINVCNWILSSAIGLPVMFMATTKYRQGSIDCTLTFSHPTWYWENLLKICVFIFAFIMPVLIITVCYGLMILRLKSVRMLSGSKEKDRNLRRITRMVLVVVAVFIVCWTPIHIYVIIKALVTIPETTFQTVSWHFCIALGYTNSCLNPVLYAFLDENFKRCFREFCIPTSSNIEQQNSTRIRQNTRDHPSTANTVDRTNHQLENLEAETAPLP
HTR2A ag conf: confirmation of mouse HTR2A serotonin receptor agonists. shares compounds with m5-HT2A agonist. CHO-K1 PathHunter beta-arrestin recruitment, luminescence; DMSO 0%, 30 µM serotonin 100%. activation, % at 7.6 µM. 19% of 2,300 active. AID 624381;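 active = mean activation across triplicates above the hit threshold derived in the original primary screen, cut at about 15% in these data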
Hits are given with their value; . = inactive; / = no result given. This is a sample that favours compounds with a hit; in the whole collection about 3.3% have one here.

SMILES	NRP1-CendR mod	M18AAP inhibitor	m5-HT2A agonist	Arr AP2 block	Lipid droplet	sPLA2-III inh	MOR ag counter	HTR2A ag conf
Cc1ccc(S(=O)(=O)N(C)CC(=O)O/N=C(\N)c2cccc(Br)c2)cc1	.	.	.	.	.	.	/	/
Cc1ccc(C)c(NC(=O)c2ccc[n+](Cc3ccc([N+](=O)[O-])cc3)c2)c1	.	.	15	.	/	.	.	.
Cc1ccc(-c2csc(NC(=O)c3ccccc3F)c2C(=O)O)cc1	.	.	.	.	.	.	/	/
O=[N+]([O-])c1cc(Cc2ccccc2)cc(C=Nc2ccc(N3CCOCC3)cc2)c1O	.	.	.	.	.	/	/	/
O=C(COc1ccccc1Br)NC1CC1	.	.	.	.	.	.	/	/
CS(=O)(=O)N1CCN(c2ccccc2NC(=O)Cc2ccccc2)CC1	.	.	.	.	.	.	/	/
O=C(Cc1n[nH]c(=O)c2ccccc12)Nc1cc(C(F)(F)F)ccc1-n1cncn1	.	/	.	.	/	.	/	/
COc1ccccc1CNS(=O)(=O)c1ccc2c(c1)NC(=O)CO2	.	.	16	.	.	.	.	.
Cc1nc2sc(C(c3ccccc3)N3CCN(CCO)CC3)c(O)n2n1 (configuration not stated)	.	/	32	.	.	.	.	.
O=C(C1CCN(S(=O)(=O)c2c(Cl)cccc2Cl)CC1)N1CCCCCCC1	.	/	.	.	/	.	/	/
Cc1cccc(NC(=O)CSc2nnc(-c3ccc(S(=O)(=O)N4CCOCC4)cc3)n2C)c1	.	.	28.9	.	/	.	0.8	.
CCc1ccccc1-n1nnnc1SCC(=O)Nc1cc(C)on1	.	.	15.4	.	.	.	.	.
COc1ccc2c(C)cc(=O)oc2c1	.	/	29	.	/	.	.	37
COCCN(C(=O)COC(=O)C1CCCCC1)c1c(N)n(Cc2ccccc2)c(=O)[nH]c1=O	.	/	16.0	/	/	.	.	.
NC(c1csc(Nc2ccc(C(=O)c3ccccc3)cc2)n1)C1CCCCC1 (configuration not stated)	.	/	.	/	/	.	/	/
Cc1cccc(OCCN2C(=O)C(=O)c3cccc(C)c32)c1	.	.	.	.	.	.	/	/
Nc1nc(CN2CCN(c3ccccc3)CC2)nc(N2CCCc3ccccc32)n1	.	.	28	.	/	.	.	71
COc1ccc(C(=O)C2CCN(C(=O)Nc3ccc(C)cc3)CC2)cc1	.	.	.	.	.	.	/	/
Cc1cc(C(=O)NC(C)C)on1	.	.	.	.	/	.	/	/
COP(N)(=O)C(CC(C)C)NC(=O)OCc1ccccc1 (configuration not stated)	/	/	/	/	/	.	/	/
Nc1nc2c(nnn2C2CC(O)C(CO)O2)c(=O)[nH]1 (configuration not stated)	.	/	.	/	/	.	/	/
CCn1c(=O)c(C(=O)CN2CCN(S(=O)(=O)c3ccccc3)CC2)c(N)n(Cc2ccccc2)c1=O	.	.	.	.	.	.	/	/
CCC(C(=O)Nc1ccccc1N1CCCC1)c1cccc(Cl)c1 (configuration not stated)	/	/	/	/	/	.	/	/
O=C(NCc1ccccc1Cl)C(=O)NCC1OCCN1S(=O)(=O)c1ccc(F)cc1 (configuration not stated)	.	.	16	.	.	.	.	.
O=C(CSCC(=O)NCc1ccco1)NCc1ccco1	.	.	.	.	.	.	/	/
SMILES	NRP1-CendR mod	M18AAP inhibitor	m5-HT2A agonist	Arr AP2 block	Lipid droplet	sPLA2-III inh	MOR ag counter	HTR2A ag conf
O=C(CN1CCN(c2cccc(Cl)n2)CC1)N1CC(O)CO1 (configuration not stated)	.	.	27.2	.	.	.	.	.
CCc1ccc(NC(=O)CSc2nc3nc(C)cc(C)n3n2)cc1	.	.	17.5	.	.	.	.	.
O=C(O)CCCC[n+]1ccccc1	/	/	/	/	/	.	/	/
CCOC(=O)N1CCC(N2C(=O)c3ccc(C(=O)NCc4ccco4)cc3C2=O)CC1	.	.	23	.	.	.	.	.
C[C@@H]1O[C@@H](n2c3ccc(Cl)cc3c3ccc4c5cc(Cl)ccc5[nH]c4c32)[C@H](O)[C@H](O)[C@H]1O	/	/	/	/	/	.	/	/
CC1Cc2ccccc2N1C(=O)COC(=O)c1cccnc1Cl (configuration not stated)	.	.	.	.	/	.	/	/
CC(=O)Nc1ccc(S(=O)(=O)NCCC(=O)N2CCN(C(c3ccccc3)c3ccccc3)CC2)cc1	.	/	16	.	/	.	.	.
CCOc1cc2nc3c4ccccc4n(C)c3nc2cc1OCC	.	.	.	.	.	.	/	/
COc1cc(C(CCN2CCCC(C)C2)c2c(OC)cc(OC)c3c2OC(=O)CC3c2ccc(N(C)C)cc2)cc(OC)c1OC (configuration not stated)	.	/	.	.	.	/	/	/
COc1ccc(C2C3=C(CCCC3=O)Nc3c(-c4ccccc4)c(C)nn32)cc1 (configuration not stated)	.	.	.	.	/	/	/	/
CSCCC(NC(=O)c1ccc(Cl)cc1Cl)C(=O)NCc1ccccn1 (configuration not stated)	.	.	.	.	.	.	/	/
CCc1nnc(NC(=O)c2ccc(S(=O)(=O)N3CCc4ccccc4C3)cc2)s1	.	.	.	.	.	.	/	/
Cc1ccc(-n2c(C)nnc2SCC(=O)N(C)c2c(N)n(Cc3ccccc3)c(=O)[nH]c2=O)cc1	.	/	17	.	/	.	.	.
Fc1ccc(NCc2nnc3n2CCCCC3)cc1	.	.	19.5	.	.	.	.	.
Nc1ncnc2c1ncn2[C@@H]1O[C@H](CO)[C@@H](O)[C@H]1O	.	.	28	.	.	.	.	.
CCOC(=O)N1CCN(C(=O)CNC(=O)c2nn(-c3ccc(OC)cc3OC)c(=O)c3ccccc23)CC1	.	.	.	.	.	.	/	/
Cc1cccc(N2C(=O)CS/C2=N\NC(=O)c2ccc(Br)cc2)c1C	.	.	15	.	.	.	.	.
O=C(NNc1nc2cc3c(cc2s1)OCCO3)c1ccc(F)cc1	.	.	.	.	.	.	/	/
CCN1C(C#N)=C(C#N)N=C(C)CC1(C)C	.	.	25	.	.	.	.	.
Cc1ccc(N2CCN(C(=O)C3CCCN(c4ncnc5c4nc4n5CCCCC4)C3)CC2)c(C)c1 (configuration not stated)	.	.	15	.	.	.	.	.
CCCC(=O)Nc1nc(-c2ccc3c(c2)OCCO3)cs1	.	.	16	.	.	.	.	.
CCn1c(=O)c(C(=O)CN2CCN(S(=O)(=O)c3ccc(C)cc3C)CC2)c(N)n(Cc2ccccc2)c1=O	.	.	16	.	.	.	.	.
Cc1cc(C)c(CN2CCN(C(=O)Cn3cnc4c(OCc5ccccc5)ncnc43)CC2)c(C)c1	.	/	.	.	/	.	/	/

From PubChem BioAssay
